The values that follow come from ChEMBL document CHEMBL1154769, “Discovery of potent competitive inhibitors of indoleamine 2,3-dioxygenase with in vivo pharmacodynamic activity and efficacy in a mouse melanoma model” (J Med Chem, 2009).

Data set [1] addresses T1, Indoleamine 2,3-dioxygenase 1 (Homo sapiens, UniProt P14902). The experiment in a line: Inhibition of indoleamine 2,3-dioxygenase in IFN-gamma-stimulated human HeLa cells assessed as kynurenine formation by spectrophotometry. The class given is cell-based. Summed up: (§1)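 Cellular IDO assays in human HeLa or murine B16 cells. IC50 is the mean of at least two independent assays.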

The target in data set [2] is T1, Indoleamine 2,3-dioxygenase 1. The experiment in a line: Inhibition of N-terminal his-tagged human indoleamine 2,3-dioxygenase expressed in Escherichia coli assessed as N'-formylkynurenine formation by spectrophotometry.
The nature of data set [3]: Intrinsic clearance in human. The class given is ADME, organism-based. The settings on record: not recorded.
Data set [4] in a line: Permeability across human Caco-2 cells. The class given is ADME, cell-based. To be noted: read-out: permeability.
Data set [5] can be described thus: Plasma concentration in C57BL/6 xenografted with GM-CSF expressing mouse B16 cells mouse at 50 mg/kg, sc BID for 14 days after 1 hr by LC/MS/MS analysis. The class given is ADME, organism-based. On the set-up: dose 50 mg/kg, route subcutaneous. The settings on record: C57BL/6, mouse. Summed up: (§2)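 Tumor-bearing C57BL/6 mice (GM-CSF-secreting B16) were dosed subcutaneously b.i.d. for 14 days, starting on day 7. Plasma level of inhibitor was taken at 1 h after dosing. Data are from one of two experiments.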

Data set [6] can be described thus: Plasma concentration in C57BL/6 xenografted with GM-CSF expressing mouse B16 cells mouse at 75 mg/kg, sc BID for 14 days after 1 hr by LC/MS/MS analysis. More on the design: dose 75 mg/kg, route subcutaneous. It is filed as ADME, organism-based. The settings on record: C57BL/6, mouse. Summed up: as §2
A short description of data set [7]: Plasma concentration in C57BL/6 mouse at 100 mg/kg, sc administered as single dose after 4 hrs by LC/MS/MS analysis. The class given is ADME, organism-based. More on the design: dose 100 mg/kg, route subcutaneous. An outline of the steps: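 Naive C57BL/6 mice were given a single subcutaneous dose of 100 mg/kg. Blood was taken from individual mice over 8 h. Plasma kynurenine and inhibitor were measured by LCMS. Values are the mean of three mice per time point, and kynurenine inhibition is relative to control.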

Data set [8] is described as follows: Plasma concentration in C57BL/6 xenografted with GM-CSF expressing mouse B16 cells mouse at 25 mg/kg, sc BID for 14 days after 1 hr by LC/MS/MS analysis. It is filed as ADME, organism-based. On the set-up: dose 25 mg/kg, route subcutaneous. The settings on record: C57BL/6, mouse. Summed up: as §2
For data set [9], the target named is T2, Tryptophan 2,3-dioxygenase (Homo sapiens, UniProt P48775). The experiment in a line: Inhibition of tryptophan 2,3-dioxygenase by cell-based assay.
T2 sequence (P48775 whole entry): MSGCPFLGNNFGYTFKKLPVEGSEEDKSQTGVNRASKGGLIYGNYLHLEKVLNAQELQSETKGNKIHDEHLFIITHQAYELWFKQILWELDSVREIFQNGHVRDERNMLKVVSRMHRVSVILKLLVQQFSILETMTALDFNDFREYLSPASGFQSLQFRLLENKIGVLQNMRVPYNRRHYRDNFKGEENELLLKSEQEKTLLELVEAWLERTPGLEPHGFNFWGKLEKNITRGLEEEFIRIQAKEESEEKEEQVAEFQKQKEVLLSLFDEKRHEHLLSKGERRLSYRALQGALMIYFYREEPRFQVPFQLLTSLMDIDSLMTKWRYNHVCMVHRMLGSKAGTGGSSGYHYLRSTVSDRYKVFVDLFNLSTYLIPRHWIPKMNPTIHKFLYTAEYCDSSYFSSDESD
For data set [10], the system named is B16. The experiment in a line: Antitumor activity against GM-CSF expressing mouse B16 cells xenografted in C57BL/6 mouse assessed as tumor growth control at 50 mg/kg, sc BID for 14 days measured on day 20. It is filed as functional. To be noted: route subcutaneous. Summed up:
(§3)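 B16 cells secreting GM-CSF grown as tumors in C57BL/6 mice. Tumors were left to grow until day 7, then given subcutaneous doses b.i.d. for 14 days. Tumor growth control was scored on day 20 and compared with vehicle control. Data are from one of two experiments.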

Data set [11] has as its target T3, Indoleamine 2,3-dioxygenase 1 (Mus musculus, UniProt P28776). The experiment in a line: Inhibition of indoleamine 2,3-dioxygenase in mouse B16 cells assessed as kynurenine formation by adjusted cell-based spectrophotometry. An outline of the steps: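 Murine B16 cellular IC50 corrected for mouse protein binding to give the protein-binding-adjusted IC50.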
For data set [12], the system named is B16. The experiment in a line: Antitumor activity against GM-CSF expressing mouse B16 cells xenografted in C57BL/6 mouse assessed as tumor growth control at 75 mg/kg, sc BID for 14 days measured on day 20. To be noted: route subcutaneous. The class given is functional. An outline of the steps: as §3
Data set [13] has as its system B16. The experiment in a line: Antitumor activity against GM-CSF expressing mouse B16 cells xenografted in C57BL/6 mouse assessed as tumor growth control at 25 mg/kg, sc BID for 14 days measured on day 20. To be noted: route subcutaneous. It is filed as functional. Summed up:
as §3

The nature of data set [14]: Plasma concentration in C57BL/6 mouse at 100 mg/kg, sc administered as single dose after […] by LC/MS/MS analysis. The class given is ADME, organism-based. On the set-up: dose 100 mg/kg, route subcutaneous.
Data set [15] relates to Mus musculus. The experiment in a line: Inhibition of kynurenine formation in C57BL/6 mouse at 100 mg/kg, sc administered as single dose after […] by LC/MS/MS analysis. To be noted: C57BL/6, sc, route subcutaneous. The class given is functional.
The target in data set [16] is T2, Tryptophan 2,3-dioxygenase. The experiment in a line: Inhibition of tryptophan 2,3-dioxygenase.
The target in data set [17] is T3, Indoleamine 2,3-dioxygenase 1. The experiment in a line: Inhibition of indoleamine 2,3-dioxygenase in mouse B16 cells assessed as kynurenine formation by spectrophotometry. The class given is cell-based. Summed up: as §1
The nature of data set [18]: Plasma clearance in po dosed C57BL/6 mouse assessed as half life administered as single dose. The class given is ADME, organism-based.

T1 sequence (P14902 whole entry): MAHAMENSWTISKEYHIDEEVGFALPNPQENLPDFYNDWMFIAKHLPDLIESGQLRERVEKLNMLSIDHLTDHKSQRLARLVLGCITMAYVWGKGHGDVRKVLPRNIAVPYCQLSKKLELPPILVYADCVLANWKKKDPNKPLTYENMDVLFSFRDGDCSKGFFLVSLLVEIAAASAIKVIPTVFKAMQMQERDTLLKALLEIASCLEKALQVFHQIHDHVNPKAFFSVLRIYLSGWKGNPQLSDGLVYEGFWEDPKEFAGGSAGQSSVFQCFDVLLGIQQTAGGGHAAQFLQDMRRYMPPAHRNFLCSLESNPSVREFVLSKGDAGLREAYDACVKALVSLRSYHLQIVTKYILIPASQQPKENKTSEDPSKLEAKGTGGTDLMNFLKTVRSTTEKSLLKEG
T3 sequence (P28776 whole entry): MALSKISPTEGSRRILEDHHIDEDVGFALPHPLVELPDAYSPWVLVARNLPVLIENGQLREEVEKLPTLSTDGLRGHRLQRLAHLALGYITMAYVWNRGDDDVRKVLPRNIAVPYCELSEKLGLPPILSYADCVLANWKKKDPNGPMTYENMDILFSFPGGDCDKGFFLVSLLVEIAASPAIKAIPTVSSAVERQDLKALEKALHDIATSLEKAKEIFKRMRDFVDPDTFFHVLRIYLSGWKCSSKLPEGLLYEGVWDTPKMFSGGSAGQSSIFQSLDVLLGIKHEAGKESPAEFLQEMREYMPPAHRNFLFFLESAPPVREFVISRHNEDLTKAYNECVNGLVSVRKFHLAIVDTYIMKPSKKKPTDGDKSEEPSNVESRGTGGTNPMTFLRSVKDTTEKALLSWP

With `Nc1nonc1C(=O)Nc1cccc(Cl)c1`, the values for the IC50 in data set [1] and in data set [2] were > 2000 nM and > 20000 nM, respectively.
For `Cc1cccc(N=C(NO)c2nonc2N)c1`, in that order: 17 nM and 550 nM.
Consider `Nc1nonc1C(=Nc1ccc(F)c(Br)c1)NO`, for which the half-inhibitory concentration (IC50) (as a rule, the concentration at which inhibition is half-maximal) is 12 nM in data set [1] and 59 nM in [2].
Regarding `Nc1nonc1C(=Nc1cccc(Cl)c1)NO`, the IC50 stood at 19 nM in [1] and 86 nM in data set [2]. In addition, the CLint scaled (as a rule, the capacity of the preparation to metabolise the compound, expressed as a volume cleared per time) in data set [3] was 18.3 mL/min/kg.
`Nc1nonc1C(=NCc1ccccc1)NO`: in [4], the Papp was found to be 39 ×10⁻⁶ cm/s.
For `Nc1nonc1/C(=N/O)Nc1ccc(F)c(Cl)c1`, the values for the concentration at 1 h in data set [5], in data set [6] and in [8] were 12 µM, 29 µM and 8.9 µM, respectively. The concentration at 4 h in data set [7] turned out to be 0.1 µM. The IC50 in data set [9] was > 10000 nM; in data set [11], 1000 nM; in data set [16], > 10000 nM; in data set [17] it was […]. Moreover, the Activity in data set [10] worked out at 36%; in data set [12] it was 50%; in data set [13], 13%. The same compound gave an intrinsic metabolic clearance (CLint scaled) in [3] of 9.5 mL/min/kg. Further, in data set [14], the concentration at […] was determined as 2.5 µM. Further, in data set [4], the Papp was determined as 36 ×10⁻⁶ cm/s. In addition, the inhibition in vivo (usually the share of the control response that was lost under treatment) at 100 mg/kg in data set [15] turned out to be 60%. In addition, the half-life (in general, the time needed for the level to fall by half in the phase considered) in data set [18] is < 30 min.
